{"data": "Assay results pooled from the literature", "target": "Phosphatidylinositol 4-phosphate 5-kinase type-1 alpha (PIP5K1A, Homo sapiens, UniProt Q99755)", "note": "Lines come from different studies, so protocols differ."}
{"SMILES": "CN(CCCC(F)(F)F)c1nccc(-c2cnn3ncccc23)n1", "assay": "binding", "setting": "1 µM", "remaining binding [%]": 100}
{"SMILES": "C[C@H](c1cccc(C#N)c1)n1cc(Cl)cc(C(N)=O)c1=N", "assay": "cell-free assay, competition with immobilised ligand", "setting": "1 µM", "remaining binding [%]": 100}
{"SMILES": "O=C(c1ccc(Nc2ncc(Cl)c(-c3ccc(Cl)s3)n2)cc1)N1CCC(N2CCCC2)CC1", "assay": "binding, competition with immobilised ligand", "setting": "1 µM", "remaining binding [%]": 3}
{"SMILES": "FC(F)(F)Oc1cccc(-c2cnc3ccc(-c4ccncc4)nn23)c1", "assay": "cell-free assay, competition with immobilised ligand", "setting": "5 µM", "remaining binding [%]": 20}
{"SMILES": "O=C(Nc1ccc(Oc2ccc(F)cc2)cc1)N1CCc2ncccc2[C@H]1c1ccc(F)cc1", "assay": "cell-free assay, competition with immobilised ligand", "setting": "1 µM", "remaining binding [%]": 95}
{"SMILES": "c1cncc(-c2cccc(Nc3nccc(NC4CCCCC4)n3)c2)c1", "assay": "binding, competition with immobilised ligand", "setting": "10 µM", "remaining binding [%]": 71}
{"SMILES": "Cc1nc(NC(=O)N2CCC[C@H]2C(N)=O)sc1-c1ccnc(C(C)(C)C(F)(F)F)c1", "assay": "binding, competition with immobilised ligand", "setting": "10 µM", "remaining binding [%]": 59}
{"SMILES": "C[C@H]1CCN(c2nccc(-c3cnn4ncccc34)n2)C1", "assay": "binding", "setting": "1 µM", "remaining binding [%]": 47}
{"SMILES": "CCN1CCN(Cc2ccc(C(=O)Nc3ccc(C)c(Oc4ccc5c(c4)CC(=O)N5)c3)cc2C(F)(F)F)CC1", "assay": "binding, competition with immobilised ligand", "setting": "1 µM", "remaining binding [%]": 100}
{"SMILES": "CN(C)CC#Cc1ccc(OCCCc2sc(N3CCc4cccc(C(=O)Nc5nc6ccccc6s5)c4C3)nc2C(=O)O)c(F)c1", "assay": "cell-free assay, competition with immobilised ligand", "setting": "1 µM", "remaining binding [%]": 100}
{"SMILES": "Nc1ncc2c(n1)-c1c([nH]c3ccc(C#CC4CC4)cc13)CCCC2", "assay": "binding, competition with immobilised ligand", "setting": "1 µM", "remaining binding [%]": 99}
{"SMILES": "COc1ccc2cc(OCC3(C(=O)O)CN(C(=O)c4ccc(F)cc4)C3)ccc2c1", "assay": "cell-free assay, competition with immobilised ligand", "setting": "1 µM", "remaining binding [%]": 100}
{"SMILES": "O=C(NCC1CCOCC1)c1n[nH]cc1NC(=O)c1c(F)cccc1F", "assay": "binding, competition with immobilised ligand", "setting": "1 µM", "remaining binding [%]": 100}
{"SMILES": "COc1cc(-c2cn(C3CCc4ccccc4N(CC(F)(F)F)C3=O)nn2)ccc1-n1ccc(C)n1 (centres unmarked)", "assay": "cell-free assay, competition with immobilised ligand", "setting": "1 µM", "remaining binding [%]": 96}
{"SMILES": "COc1cnc(Nc2cccc(S(N)(=O)=O)c2)nc1N1CCN(c2ccccc2)CC1", "assay": "binding, competition with immobilised ligand", "setting": "1 µM", "remaining binding [%]": 93}
{"SMILES": "CN(C)c1ncc(F)c(-c2cnn3ncccc23)n1", "assay": "binding", "setting": "1 µM", "remaining binding [%]": 100}
{"SMILES": "O=C(NCCCN1CCOCC1)c1ccc(Nc2ncc(Cl)c(-c3ccc(Cl)s3)n2)cc1", "assay": "binding, competition with immobilised ligand", "setting": "1 µM", "remaining binding [%]": 8.3}
{"SMILES": "F[C@@H]1CCN(c2nccc(-c3cnn4ncccc34)n2)C1", "assay": "binding", "setting": "1 µM", "remaining binding [%]": 100}
{"SMILES": "Cc1cc(NC(=O)c2cccc(S(F)(F)(F)(F)F)c2)cc(-n2ccn3nc(-c4cccnc4)cc23)c1", "assay": "cell-free assay, competition with immobilised ligand", "setting": "1 µM", "remaining binding [%]": 100}
{"SMILES": "CN(c1nccc(-c2cnn3ncccc23)n1)C1CC1", "assay": "binding", "setting": "1 µM", "remaining binding [%]": 100}
{"SMILES": "COc1ncc2cc3ccccc3nc2c1C#N", "assay": "cell-free assay, competition with immobilised ligand", "setting": "5 µM", "remaining binding [%]": 100}
{"SMILES": "O=C(NCCCN1CCOCC1)c1ccc(Nc2nccc(-c3cc4ccccc4s3)n2)cc1", "assay": "binding, competition with immobilised ligand", "setting": "1 µM", "remaining binding [%]": 4.2}
{"SMILES": "CC1CCCN1c1nccc(-c2cnn3ncccc23)n1 (centres unmarked)", "assay": "binding", "setting": "1 µM", "remaining binding [%]": 100}
